In publication PMC7502546 (ACS chemical biology, 2020):
Read-outs that look alike come from different tables or passages of the source.

Legend:
[1] = system: CaV1.3-T1081Y; test: Whole-cell patch clamp, CaV1.3-T1081Y channels; assay type: cell-based, rat
Summary of the method: (§1)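 Rat α1D (wild type or point mutants made by site-directed mutagenesis, sequence-verified) was transiently co-transfected with CaVβ3 and CaVα2δ-1 at 1:1:1 into tsA201 cells, with 1/40 (w/w) GFP. GFP-positive cells were whole-cell clamped 48 h later at 22–25 °C. External solution held 10 mM BaCl2 (pH 7.4); internal was NMG-based with 5 mM BAPTA. DMSO stocks were diluted into barium solution and perfused. Median percent inhibition was reported.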

[2] = system: CaV1.3 channels; details: magnitude and selectivity dependent on auxiliary β subunit; cited from earlier work
[3] = molecular target: CaV1.3 LTCCs (Rattus norvegicus, UniProt P27732); test: Equilibrium binding / displacement of 3H2-SKP004D11 in HEK293 membranes
Summary of the method: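 Membranes came from HEK-293 cells stably expressing CaV1.3 α1D/β3/α2δ-1. They were washed in 40 mM HEPES, 100 mM NaCl, pH 8.0, homogenized on ice, and pelleted three times at 100,000 × g, 4 °C. Each reaction held 3.0 nM tritiated pyrimidinetrione ligand, 0.1–0.4 mg/mL protein, and unlabeled competitor, incubated 90 min at room temperature. Samples were filtered on GF/C and scintillation counted. Nonspecific binding used a saturating cold ligand. Ki came from a Langmuir fit plus Cheng-Prusoff; Kd came from a Scatchard plot (n = 4).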

[4] = molecular target: CaV1.3-V1198I (Rattus norvegicus, UniProt P27732, V1198I); test: Whole-cell patch clamp, CaV1.3-V1198I channels; assay type: cell-based; details: read-out: percent inhibition of evoked currents
Summary of the method: as §1

[5] = system: SN dopaminergic neuron from an adult Cav1.3-KO mouse; test: Voltage clamp of SN dopaminergic neurons from Cav1.3-KO mouse; assay type: cell-based; details: cp-PYT 50 μM; CaV1.3 knockout mouse
Summary of the method: (§2)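 SN dopaminergic neurons were acutely isolated from brain slices of young adult (P25) wild-type or CaV1.3 ([…]) knockout mice. Whole-cell voltage clamp used Ba2+ as charge carrier, with voltage ramps from −70 mV to +30 mV. Test compound was applied at 5 μM and 50 μM on wild-type cells and 50 μM on knockout cells. Maximum calcium permeability was compared by Mann-Whitney test.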

[6] = molecular target: CaV1.2-V1063L (Oryctolagus cuniculus, UniProt P15381, V1063L); test: Whole-cell patch clamp, CaV1.2-V1063L channels; assay type: cell-based, rabbit; details: read-out: percent inhibition of evoked currents (median)
[7] = molecular target: CaV1.2-I1183V (Oryctolagus cuniculus, UniProt P15381, I1183V); test: Whole-cell patch clamp, CaV1.2-I1183V channels; assay type: cell-based, rabbit; details: read-out: percent inhibition of evoked currents
[8] = molecular target: CaV1.2-V1063K (Oryctolagus cuniculus, UniProt P15381, V1063K); test: Whole-cell patch clamp, CaV1.2-V1063K channels; assay type: cell-based, rabbit
[9] = system: SN dopaminergic neurons; assay type: cell-based, mice; details: cp-PYT 50 μM; ex vivo brain slice
Summary of the method: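 Ex vivo brain slices from young adult mice were used. SN dopaminergic neurons were whole-cell patched and filled through the pipette with Alexa568 (20 μM) and Fluo-4 (200 μM). Two-photon laser scanning microscopy imaged Ca2+ along a dendrite while somatic voltage was recorded, before and after test compound application. Fluo-4 fluorescence was normalized to baseline (F0).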

[10] = system: Cav1.3 calcium channels in adult SN dopaminergic (DA) neurons; test: Voltage clamp of acutely isolated SN dopaminergic neurons from WT mice; assay type: cell-based
Summary of the method: as §2

[11] = system: CaV1.3-M1078V; test: Whole-cell patch clamp, CaV1.3-M1078V channels; assay type: cell-based, rat; details: for percent inhibition of evoked currents (median): CaV1.3-M1078V
Summary of the method: as §1

[12] = molecular target: CaV1.2-V1063M+I1183V (Oryctolagus cuniculus, UniProt P15381, I1183V/V1063M); test: Whole-cell patch clamp, CaV1.2-V1063M+I1183V channels; assay type: cell-based, rabbit; details: read-out: percent inhibition of evoked currents
[13] = system: CaV1.3; assay type: cell-based, rat; details: for percent inhibition of evoked currents (median): wild-type CaV1.3, step −80 mV to 0 mV; for percentage inhibition of CaV1.3 peak currents (median): test step to 0 mV
Summary of the method: as §1

[14] = system: SN dopaminergic neurons; test: mito-roGFP mitochondrial oxidant stress in ex vivo brain slices; assay type: cell-based, mouse
[15] = molecular target: CaV1.3-M1078L (Rattus norvegicus, UniProt P27732, M1078L); test: Whole-cell patch clamp, CaV1.3-M1078L channels; assay type: cell-based; details: read-out: percent inhibition of evoked currents (median)
Summary of the method: as §1

[16] = system: CaV1.3-M1078I; test: Whole-cell patch clamp, CaV1.3-M1078I channels; assay type: cell-based, rat
Summary of the method: as §1

[17] = system: CaV1.3 channels over CaV1.2 channels; details: cited from earlier work
[18] = rodents; cited from earlier work
[19] = molecular target: CaV1.2-V1063M (Oryctolagus cuniculus, UniProt P15381, V1063M); test: Whole-cell patch clamp, CaV1.2-V1063M channels; assay type: cell-based, rabbit; details: read-out: percent inhibition of evoked currents (median)
[20] = system: CaV1.3 channels; details: micromolar concentrations; cited from earlier work
[21] = molecular target: CaV1.3-M1078K (Rattus norvegicus, UniProt P27732, M1078K); test: Whole-cell patch clamp, CaV1.3-M1078K channels; assay type: cell-based; details: read-out: percent inhibition of evoked currents (median)
Summary of the method: as §1

[22] = molecular target: CaV1.2-V1063I (Oryctolagus cuniculus, UniProt P15381, V1063I); test: Whole-cell patch clamp, CaV1.2-V1063I channels; assay type: cell-based, rabbit; details: read-out: percent inhibition of evoked currents (median)
[23] = molecular target: CaV1.2 (wild-type) (Oryctolagus cuniculus, UniProt P15381); test: Whole-cell patch clamp, wild-type CaV1.2 channels; assay type: cell-based, rabbit; details: rabbit, pH 7.4
[24] = molecular target: CaV1.2 (Oryctolagus cuniculus, UniProt P15381); test: Whole-cell patch clamp, wild-type CaV1.2 channels; assay type: cell-based, rabbit; details: read-out: percent inhibition of evoked currents (median)

CaV1.3 LTCCs, sequence (P27732 921-1530 limits assumed): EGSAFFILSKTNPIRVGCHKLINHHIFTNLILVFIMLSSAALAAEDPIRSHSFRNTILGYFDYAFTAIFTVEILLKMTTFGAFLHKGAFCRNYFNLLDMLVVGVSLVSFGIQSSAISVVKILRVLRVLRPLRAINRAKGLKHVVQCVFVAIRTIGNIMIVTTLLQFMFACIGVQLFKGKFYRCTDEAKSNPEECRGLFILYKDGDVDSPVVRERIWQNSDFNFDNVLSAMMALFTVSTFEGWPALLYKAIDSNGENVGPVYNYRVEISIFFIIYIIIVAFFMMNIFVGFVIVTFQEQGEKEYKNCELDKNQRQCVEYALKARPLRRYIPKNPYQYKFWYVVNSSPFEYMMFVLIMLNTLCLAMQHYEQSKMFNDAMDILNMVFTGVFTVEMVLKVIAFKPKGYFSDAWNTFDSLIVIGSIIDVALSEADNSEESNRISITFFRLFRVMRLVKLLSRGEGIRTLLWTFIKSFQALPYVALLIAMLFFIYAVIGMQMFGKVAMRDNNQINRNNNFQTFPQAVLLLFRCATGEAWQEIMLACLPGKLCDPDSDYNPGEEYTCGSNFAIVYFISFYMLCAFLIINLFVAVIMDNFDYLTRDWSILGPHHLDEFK
CaV1.3-M1078L, sequence (P27732 whole entry M1078L): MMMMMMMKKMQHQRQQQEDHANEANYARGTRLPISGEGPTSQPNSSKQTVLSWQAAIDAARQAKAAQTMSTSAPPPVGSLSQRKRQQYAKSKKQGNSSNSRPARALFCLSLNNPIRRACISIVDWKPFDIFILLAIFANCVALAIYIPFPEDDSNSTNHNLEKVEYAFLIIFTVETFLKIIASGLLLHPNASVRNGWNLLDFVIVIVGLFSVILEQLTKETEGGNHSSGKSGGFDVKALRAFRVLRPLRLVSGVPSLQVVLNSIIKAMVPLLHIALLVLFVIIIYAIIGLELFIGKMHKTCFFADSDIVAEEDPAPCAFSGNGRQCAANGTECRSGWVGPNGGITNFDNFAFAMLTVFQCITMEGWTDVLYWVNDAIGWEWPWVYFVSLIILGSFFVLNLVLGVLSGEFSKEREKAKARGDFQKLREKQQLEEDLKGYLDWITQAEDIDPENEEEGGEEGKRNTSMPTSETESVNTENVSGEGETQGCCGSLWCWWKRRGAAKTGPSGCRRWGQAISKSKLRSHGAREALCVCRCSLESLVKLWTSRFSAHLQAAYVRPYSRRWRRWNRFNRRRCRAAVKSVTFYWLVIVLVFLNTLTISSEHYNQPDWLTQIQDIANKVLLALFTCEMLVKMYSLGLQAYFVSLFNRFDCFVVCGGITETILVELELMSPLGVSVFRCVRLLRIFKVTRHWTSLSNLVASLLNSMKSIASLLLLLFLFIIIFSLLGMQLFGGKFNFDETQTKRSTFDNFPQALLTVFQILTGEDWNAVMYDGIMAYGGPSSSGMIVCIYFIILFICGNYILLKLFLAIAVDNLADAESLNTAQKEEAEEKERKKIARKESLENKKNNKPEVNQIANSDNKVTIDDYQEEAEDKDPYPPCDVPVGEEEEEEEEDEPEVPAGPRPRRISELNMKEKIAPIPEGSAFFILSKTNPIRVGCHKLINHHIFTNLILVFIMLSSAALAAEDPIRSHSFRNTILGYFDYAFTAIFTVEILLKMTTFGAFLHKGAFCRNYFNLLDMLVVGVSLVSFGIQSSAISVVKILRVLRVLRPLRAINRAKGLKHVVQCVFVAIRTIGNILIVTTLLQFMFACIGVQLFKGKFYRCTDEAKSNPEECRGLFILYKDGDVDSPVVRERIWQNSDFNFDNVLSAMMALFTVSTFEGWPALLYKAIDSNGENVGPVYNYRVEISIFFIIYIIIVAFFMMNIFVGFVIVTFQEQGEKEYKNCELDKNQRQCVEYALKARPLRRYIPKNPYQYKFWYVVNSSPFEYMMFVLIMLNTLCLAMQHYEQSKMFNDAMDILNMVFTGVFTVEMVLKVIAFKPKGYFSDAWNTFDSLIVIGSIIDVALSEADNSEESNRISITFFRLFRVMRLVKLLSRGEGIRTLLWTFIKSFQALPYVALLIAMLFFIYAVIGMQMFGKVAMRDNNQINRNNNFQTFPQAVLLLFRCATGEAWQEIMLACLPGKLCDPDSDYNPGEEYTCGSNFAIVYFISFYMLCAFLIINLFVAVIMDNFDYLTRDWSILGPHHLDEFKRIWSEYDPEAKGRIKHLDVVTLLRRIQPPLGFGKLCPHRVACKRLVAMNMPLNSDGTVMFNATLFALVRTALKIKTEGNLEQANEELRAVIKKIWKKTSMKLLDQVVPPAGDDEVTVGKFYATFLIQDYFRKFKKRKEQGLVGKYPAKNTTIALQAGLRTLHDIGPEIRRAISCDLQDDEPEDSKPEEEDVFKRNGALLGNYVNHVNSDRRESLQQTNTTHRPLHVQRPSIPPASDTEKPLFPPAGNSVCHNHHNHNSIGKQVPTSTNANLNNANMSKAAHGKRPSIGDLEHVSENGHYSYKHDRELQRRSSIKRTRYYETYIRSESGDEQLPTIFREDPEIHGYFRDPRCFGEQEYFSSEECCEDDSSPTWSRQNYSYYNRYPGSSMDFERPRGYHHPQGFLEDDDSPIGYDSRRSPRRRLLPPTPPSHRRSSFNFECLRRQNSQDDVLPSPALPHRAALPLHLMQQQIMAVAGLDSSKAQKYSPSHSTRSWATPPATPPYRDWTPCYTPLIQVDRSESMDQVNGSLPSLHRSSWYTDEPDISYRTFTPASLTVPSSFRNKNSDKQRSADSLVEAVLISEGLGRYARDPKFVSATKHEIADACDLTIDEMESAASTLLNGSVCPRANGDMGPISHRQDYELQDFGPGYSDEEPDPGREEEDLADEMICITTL
CaV1.3-M1078L, sequence (P54287 whole entry partner): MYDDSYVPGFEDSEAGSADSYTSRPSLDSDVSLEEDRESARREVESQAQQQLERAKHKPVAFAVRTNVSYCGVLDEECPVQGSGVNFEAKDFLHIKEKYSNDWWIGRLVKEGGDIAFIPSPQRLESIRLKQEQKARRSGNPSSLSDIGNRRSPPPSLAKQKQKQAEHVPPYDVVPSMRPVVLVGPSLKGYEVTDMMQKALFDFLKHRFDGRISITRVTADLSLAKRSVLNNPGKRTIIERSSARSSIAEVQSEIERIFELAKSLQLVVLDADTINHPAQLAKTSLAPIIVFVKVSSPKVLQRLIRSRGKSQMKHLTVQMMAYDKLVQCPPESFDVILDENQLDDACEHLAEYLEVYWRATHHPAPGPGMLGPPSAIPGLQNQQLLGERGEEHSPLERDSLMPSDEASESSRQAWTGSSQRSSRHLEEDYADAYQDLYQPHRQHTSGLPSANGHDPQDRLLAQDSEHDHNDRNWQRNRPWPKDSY
CaV1.3-M1078L, sequence (P54290 25-1091 partner): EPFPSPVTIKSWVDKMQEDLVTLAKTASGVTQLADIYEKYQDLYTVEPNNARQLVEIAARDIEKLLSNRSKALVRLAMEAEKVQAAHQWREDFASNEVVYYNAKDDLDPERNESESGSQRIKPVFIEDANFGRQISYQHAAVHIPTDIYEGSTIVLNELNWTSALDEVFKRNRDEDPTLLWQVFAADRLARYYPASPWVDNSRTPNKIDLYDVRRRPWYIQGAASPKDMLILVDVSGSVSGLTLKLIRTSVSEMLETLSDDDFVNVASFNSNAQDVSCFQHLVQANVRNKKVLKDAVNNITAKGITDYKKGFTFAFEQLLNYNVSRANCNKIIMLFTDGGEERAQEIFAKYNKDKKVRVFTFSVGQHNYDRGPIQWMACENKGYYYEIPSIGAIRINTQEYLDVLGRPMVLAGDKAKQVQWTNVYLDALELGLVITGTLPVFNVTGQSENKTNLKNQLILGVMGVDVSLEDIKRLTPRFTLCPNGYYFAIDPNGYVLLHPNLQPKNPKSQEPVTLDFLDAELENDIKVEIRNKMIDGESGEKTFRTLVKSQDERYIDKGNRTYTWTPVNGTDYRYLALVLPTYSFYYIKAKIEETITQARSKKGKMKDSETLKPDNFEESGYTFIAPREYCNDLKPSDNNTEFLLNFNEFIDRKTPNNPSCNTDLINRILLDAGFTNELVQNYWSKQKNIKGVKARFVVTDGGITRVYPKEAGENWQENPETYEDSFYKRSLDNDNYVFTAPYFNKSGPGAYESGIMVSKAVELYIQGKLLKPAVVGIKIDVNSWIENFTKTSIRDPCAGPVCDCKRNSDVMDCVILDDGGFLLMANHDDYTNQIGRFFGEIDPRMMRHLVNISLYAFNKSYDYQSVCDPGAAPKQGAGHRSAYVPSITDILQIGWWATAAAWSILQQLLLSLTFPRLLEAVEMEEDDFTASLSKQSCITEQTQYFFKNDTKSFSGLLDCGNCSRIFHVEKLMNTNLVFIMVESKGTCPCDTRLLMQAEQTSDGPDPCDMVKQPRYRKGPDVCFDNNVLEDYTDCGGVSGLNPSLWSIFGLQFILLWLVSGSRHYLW
CaV1.3-M1078K, sequence (P27732 whole entry M1078K): as the sequence (P27732 whole entry M1078L) above, with L1078K counted along it
CaV1.3-M1078K, sequence (P54287 whole entry partner): as the sequence (P54287 whole entry partner) above
CaV1.3-M1078K, sequence (P54290 25-1091 partner): as the sequence (P54290 25-1091 partner) above

For `O=C1CC(=O)N(C2CCCC2)C(=O)N1CCc1cccc(Cl)c1` [cp-PYT, 1-(3-chlorophenethyl)-3-cyclopentylpyrimidine-2,4,6-trione], the “percent inhibition of evoked currents (median)” value (“percent inhibition” for short) ([1]; 100 μM cp-PYT) is listed as 2%, the “inhibition of CaV1.3 channels” value [2] is listed as “did inhibit” and the “displacement of tritiated D11 binding” value ([3]; equilibrium membrane binding) is listed as “displaced”. The inhibition at 100 µM [4] was 45%, the “effect on whole cell Ba2+ currents” value [5] was “no effect” and the inhibition at 100 µM [6] was 35%. For the same molecule, the inhibition at 100 µM [7] was 12%, the inhibition at 100 µM ([8]; read-out: percent inhibition of evoked currents) was 40% and the “dendritic Ca2+ oscillations” value [9] was “significantly reduced”. The effect on pacemaking [9] was “no effect”, the “inhibition of whole cell Ba2+ currents” value ([10]; cp-PYT 5 μM, voltage ramps −70 mV to +30 mV, WT mice) was “modest inhibition” and the “inhibition of whole cell Ba2+ currents” value ([10]; cp-PYT 50 μM, WT mouse) was “inhibition”. For the same molecule, the “percent inhibition” value ([11]; 100 μM cp-PYT) was 4%, the “tail currents in M1078V mutant channels” value ([11]; cp-PYT (100 μM) in text) was “slowing of tail currents persisted” and the inhibition at 100 µM [12] was 32%. The “percent inhibition” value ([13]; 100 μM cp-PYT) was 60%, the “percentage inhibition of CaV1.3 peak currents (median)” value (from here on “percentage inhibition”) ([13]; cp-PYT 10 μM, VH −50 mV) was 46% and the “percentage inhibition” value ([13]; cp-PYT 10 μM, VH −80 mV) was 26%. For the same molecule, the “tail current kinetics / channel deactivation rates” value ([13]; cp-PYT 10 μM, step back to −80 mV) was “did not alter”, the tail current kinetics ([13]; cp-PYT 50 μM, step back to −80 mV) was “slowed” and the mitochondrial oxidant stress ([14]; cp-PYT 50 μM bath application) was “significantly diminished”. For the same molecule, the inhibition at 100 µM [15] was 31%, the “percent inhibition” value ([16]; 100 μM cp-PYT) was 37% and the “selectivity for inhibition of CaV1.3 channels over CaV1.2 channels” value [17] was “highly selective”. For the same molecule, the “reinstatement of alcohol- and cocaine-seeking” value [18] was “disrupt”, the inhibition at 100 µM [19] was 47% and the “deactivation of tail currents” value [20] was “slowed”. The inhibition at 100 µM [21] was 58%, the inhibition at 100 µM [22] was 48% and the inhibition at 100 µM [23] was 21%.

For `COC(=O)C1=C(C)NC(C)=C(C(=O)OC(C)C)C1c1cccc2nonc12` (centres unmarked) [isradipine, reference compound], the “percent inhibition” value ([1]; 5 μM isradipine) was 1%, the Ki [3] was 68 nM and the “fraction of 3H2-D11 binding not displaced” value ([3]; displacement by isradipine) was ~ 20%. The inhibition at 5 µM [4] was 94%, the inhibition at 5 µM [6] was 95% and the inhibition at 5 µM [7] was 95%. The inhibition at 5 µM ([8]; read-out: percent inhibition of evoked currents (median)) was 72%, the “percent inhibition” value ([11]; 5 μM isradipine) was 78% and the inhibition at 5 µM [12] was 93%. The “percent inhibition” value ([13]; 5 μM isradipine) was 90%, the “percentage inhibition” value ([13]; isradipine 100 nM (Fig. 4a legend), VH −50 mV) was 92% and the “percentage inhibition” value ([13]; isradipine 100 nM (Fig. 4a legend), VH −80 mV) was 43%. The mitochondrial oxidant stress ([14]; isradipine 1 μM) was “diminished”, the inhibition at 5 µM [15] was 69% and the “percent inhibition” value ([16]; 5 μM isradipine) was 85%. For the same molecule, the “reinstatement of alcohol- and cocaine-seeking” value [18] was “disrupt”, the inhibition at 5 µM [19] was 92% and the inhibition at 5 µM [21] was 88%. For the same molecule, the inhibition at 5 µM [22] was 91% and the inhibition at 5 µM [24] was 78%.
